KCNK3 block: human KCNK3 channel inhibition, primary screen. O14649. 340,000 tested, 0.84% active. CHO-KCNK3 thallium flux, FluxOR fluorescence; active compounds read low. B-score at 10 µM. AID 602410;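 active means B-score under library mean minus 4 SD, starting fluorescence ratio at most library mean plus 5 SD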;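 further: more negative B-score means stronger inhibition of thallium flux through KCNK3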
KCNQ1 act: potentiates or activates the human KCNQ1 potassium channel; P51787; CHO-K1 KCNQ1, thallium flux FluxOR fluorescence; active compounds read high; B-score at 10 µM; 310,000 tested, 0.35% active;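 active means fluorescence ratio B-score, a plate-corrected score, at least three library SD, with initial intensity B-score within 5 SD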
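assay system = CHO-K1 cells stably expressing KCNQ1 | medium = assay buffer, equal DMSO in all wells | timing = 37 °C overnight plating, 90-min dark dye load, 20-min compound pretreatment | measured by = kinetic FluxOR thallium fluorescence, 10-s 1-Hz baseline, 110-s post-stimulus read | measure = fluorescence change relative to baseline, converted to B score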
hERG rescue: hERG (human) protection from proarrhythmic block; Q12809; CHO-hERG, FluxOR thallium flux, dofetilide IC70 present; activation (rescue from dofetilide block), less the hit threshold, % at 10 µM; 310,000 tested, 0.51% active; AID 1511;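 active means activation above the mean of controls blocked by dofetilide plus 5 SD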;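 further: thallium influx through hERG after potassium depolarization seen as dye fluorescence rise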
Kir21 inh: Kir2.1 (mouse) channel inhibition | P35561 | HEK293-Kir2.1, FluxOR thallium flux fluorescence; active compounds read low | B-score at 10 µM | 310,000 tested, 0.85% active | AID 1672;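 active means fluorescence ratio B-score at or below minus 3 SD of library scores, with starting-brightness B-score within 2 SD, cut at about -4.2 in these data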;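 further: channel flux triggered by added potassium and thallium sulfate stimulus; B-score of peak minus minimum fluorescence over baseline after thallium stimulus; more negative B-score means stronger Kir2.1 block with less thallium influx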
Target sequence (P35561 whole entry, looked up): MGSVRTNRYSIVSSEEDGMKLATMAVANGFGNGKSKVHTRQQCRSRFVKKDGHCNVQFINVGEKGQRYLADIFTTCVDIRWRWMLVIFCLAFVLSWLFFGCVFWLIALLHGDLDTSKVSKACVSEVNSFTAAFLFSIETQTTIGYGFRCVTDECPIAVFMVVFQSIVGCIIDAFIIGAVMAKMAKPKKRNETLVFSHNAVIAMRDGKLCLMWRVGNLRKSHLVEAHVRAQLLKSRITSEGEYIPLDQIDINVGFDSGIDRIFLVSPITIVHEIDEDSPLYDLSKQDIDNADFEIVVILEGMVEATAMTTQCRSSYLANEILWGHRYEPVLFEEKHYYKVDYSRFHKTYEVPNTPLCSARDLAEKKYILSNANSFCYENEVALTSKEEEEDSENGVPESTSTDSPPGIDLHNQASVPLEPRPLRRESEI
KCNQ1 block: inhibitors of human KCNQ1 potassium channel | P51787 | CHO-K1 KCNQ1, FluxOR thallium flux fluorescence; active compounds read high | B-score at 10 µM | 310,000 tested, 1.3% active;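 active means compounds whose thallium flux B-score, printed positive for inhibition, exceeds three library SD while starting fluorescence stays within three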;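 further: channel opened by potassium depolarization with thallium stimulus after 20 min compound exposure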
KCNK9 inh: blocks the human KCNK9 two-pore domain potassium channel; 310,000 tested, 1.2% active; B-score at 10 µM; HEK293 KCNK9, FluxOR thallium flux fluorescence; active compounds read low; Q9NPC2;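 active means ratio B-score over 3 SD below the library mean, with starting fluorescence within 5 SD of its mean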;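 further: negative B-score means less thallium flux so channel inhibition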
KCNK9 block conf: human KCNK9 inhibitor confirmation. shares compounds with KCNK9 inh. HEK293 KCNK9 cells, FluxOR thallium flux fluorescence. inhibition, % at 10 µM. 4,900 tested, 43% active;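 active means thallium signal inhibited by more than 5 SD of the compound-free buffer control wells, on both duplicate plates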;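 further: 0% = assay buffer control wells without compound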
Kir2-1 spec: selectivity of KCNK9 modulators against mouse Kir2.1. shares compounds with KCNK9 inh. 4,900 tested, 4% active. inhibition, % at 10 µM. Kir2.1 cells, FluxOR thallium flux fluorescence;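 active means thallium signal drop more than 5 SD beyond the mean of the no-compound control wells, seen in both duplicate plates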;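 further: signal is fluorescence rise after thallium addition divided by baseline fluorescence; plate controls were assay buffer only for no effect and full block by chlorpromazine control for full effect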
KCNK9 uninduced: second counter-screen for KCNK9 modulators: effect in non-induced cells | 4,900 tested, 40% active | shares compounds with KCNK9 inh | non-induced KCNK9-HEK293, FluxOR thallium flux | inhibition, % at 10 µM | AID 492997;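 active means thallium signal drop beyond 5 SD of the untreated control mean, on both duplicate plates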;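 further: plate controls were buffer only IC0 wells for no effect and SID17386958 at its maximal inhibitory level for full effect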
Starred values were filed as active, the others as inactive. Only some compounds are listed: those with a hit (about 3.7% of all), similar ones and a draw of the others.

What do the screens show for `CC(=O)Nc1cccc(NC(=O)c2cccc(OCc3ccccc3)c2)c1`?
KCNK3 block: inactive; KCNQ1 act: inactive; hERG rescue: -8.7; Kir21 inh: 0.04; KCNQ1 block: inactive; KCNK9 inh: inactive

How did Cc1cc2c(cc1C)N(C(=O)CSC1=NCCS1)C(C)(C)c1ssc(=S)c1-2 do in these assays?
KCNK3 block: inactive; KCNQ1 act: inactive; hERG rescue: -10.2; Kir21 inh: 1.58; KCNQ1 block: inactive; KCNK9 inh: -8.58*; KCNK9 block conf: 50.0%*; Kir2-1 spec: inactive; KCNK9 uninduced: 31.0%*

Results for Cc1c(C(=O)OCC(=O)Nc2ccc(C(=O)N(C)C)cc2)oc2ccccc12 ?
KCNK3 block: inactive; KCNQ1 act: inactive; hERG rescue: -7.8; Kir21 inh: 0.09; KCNQ1 block: inactive; KCNK9 inh: inactive

How did O=C(c1ccc2c(Cl)c3c(nc2c1)CCCC3)N1CCN(c2ccc(F)cc2)CC1 do in these assays?
KCNK3 block: inactive; KCNQ1 act: inactive; hERG rescue: -8.0; Kir21 inh: 0.4; KCNQ1 block: inactive; KCNK9 inh: inactive; KCNK9 block conf: inactive; Kir2-1 spec: inactive; KCNK9 uninduced: inactive

Results for COc1ccc(-c2csc(Nc3ccc(S(=O)(=O)Nc4cc(C)on4)cc3)n2)cc1C ?
KCNK3 block: inactive; KCNQ1 act: inactive; hERG rescue: -38.4; Kir21 inh: -0.64; KCNQ1 block: inactive; KCNK9 inh: -8.74*; KCNK9 block conf: 55.5%*; Kir2-1 spec: inactive; KCNK9 uninduced: inactive

What do the screens show for `CCOC(=O)c1c(NC(=O)CSc2nnc(-c3ccc(Cl)cc3)o2)sc2c1CCC2`?
KCNK3 block: inactive; KCNQ1 act: inactive; hERG rescue: -11.4; Kir21 inh: -1.07; KCNQ1 block: inactive; KCNK9 inh: inactive; KCNK9 block conf: inactive; Kir2-1 spec: inactive; KCNK9 uninduced: inactive

What do the screens show for `CCC1CCCCN1C(=S)NC1CCCCC1` (stereo not drawn)?
KCNK3 block: inactive; KCNQ1 act: inactive; hERG rescue: -12.7; Kir21 inh: 0.36; KCNQ1 block: inactive; KCNK9 inh: inactive

What do the screens show for `C#CCn1c(S(=O)(=O)Cc2ccc(OC)cc2)nc(-c2ccccc2)c1-c1ccccc1`?
KCNK3 block: -9.38*; KCNQ1 act: inactive; hERG rescue: -1.9; Kir21 inh: 0.07; KCNQ1 block: inactive; KCNK9 inh: -18.4*; KCNK9 block conf: 62.5%*; Kir2-1 spec: inactive; KCNK9 uninduced: 25.5%*

How did O=C(c1ccccc1)c1ccccc1NC(=O)C1CCCN1Cc1ccccc1 (stereo not drawn) do in these assays?
KCNK3 block: inactive; KCNQ1 act: inactive; hERG rescue: -11.3; Kir21 inh: 0.42; KCNQ1 block: inactive; KCNK9 inh: -9.47*; KCNK9 block conf: 58.5%*; Kir2-1 spec: inactive; KCNK9 uninduced: 38.5%*

How did CCOC(=O)C(C(=O)OCC)c1c([N+](=O)[O-])c(=O)n2c3c(cccc13)CCC2 do in these assays?
KCNK3 block: inactive; KCNQ1 act: inactive; hERG rescue: -2.8; Kir21 inh: 0.6; KCNQ1 block: inactive; KCNK9 inh: inactive

What do the screens show for `CC1CC(C)CN(C(=O)CSc2nc(Cc3cccs3)nc3ccccc23)C1` (stereo not drawn)?
KCNK3 block: inactive; KCNQ1 act: inactive; hERG rescue: -17.9; Kir21 inh: -1.79; KCNQ1 block: inactive; KCNK9 inh: inactive; KCNK9 block conf: inactive; Kir2-1 spec: inactive; KCNK9 uninduced: 24.5%*

How did FC(F)(F)c1ccccc1CN1CCCC(N2CCN(c3ccccc3)CC2)C1 (stereo not drawn) do in these assays?
KCNK3 block: inactive; KCNQ1 act: inactive; hERG rescue: -4.1; Kir21 inh: -0.11; KCNQ1 block: inactive; KCNK9 inh: inactive; KCNK9 block conf: inactive; Kir2-1 spec: inactive; KCNK9 uninduced: inactive

What do the screens show for `Cc1ccccc1N1C(=O)c2cccc3c(N(C)CCO)ccc(c23)C1=O`?
KCNK3 block: inactive; KCNQ1 act: inactive; hERG rescue: -32.2; Kir21 inh: -7.32; KCNQ1 block: inactive; KCNK9 inh: inactive

How did COc1ccc(CSC(=N)N)cc1[N+](=O)[O-] do in these assays?
KCNK3 block: inactive; KCNQ1 act: inactive; hERG rescue: -2.7; Kir21 inh: 0.42; KCNQ1 block: inactive; KCNK9 inh: inactive

What do the screens show for `Cc1cccc(C)c1OCC(O)CN1CCC(CN2C(=O)c3cccc4cccc(c34)C2=O)CC1` (stereo not drawn)?
KCNK3 block: inactive; KCNQ1 act: inactive; hERG rescue: -21.8; Kir21 inh: 1.09; KCNQ1 block: inactive; KCNK9 inh: inactive; KCNK9 block conf: inactive; Kir2-1 spec: inactive; KCNK9 uninduced: inactive

Results for COC(=O)Cn1c(=O)n(CCc2ccccc2)c(=O)c2c3c(sc21)CCCC3 ?
KCNK3 block: inactive; KCNQ1 act: inactive; hERG rescue: -10.3; Kir21 inh: 0.84; KCNQ1 block: inactive; KCNK9 inh: inactive; KCNK9 block conf: inactive; Kir2-1 spec: inactive; KCNK9 uninduced: inactive

What do the screens show for `COc1ccc(CCC(C)NCc2cc(OC)cc(OC)c2)cc1` (stereo not drawn)?
KCNK3 block: inactive; KCNQ1 act: inactive; hERG rescue: -2.2; Kir21 inh: -3.93; KCNQ1 block: inactive; KCNK9 inh: inactive

What do the screens show for `O=C1CC(=C(c2ccccc2)c2ccccc2)C(=O)N1CCN1CCN(c2cccc(Cl)c2)CC1`?
KCNK3 block: inactive; KCNQ1 act: inactive; hERG rescue: -5.1; Kir21 inh: -0.87; KCNQ1 block: inactive; KCNK9 inh: inactive; KCNK9 block conf: inactive; Kir2-1 spec: inactive; KCNK9 uninduced: inactive

What do the screens show for `CN(C)S(=O)(=O)N1CCC(Oc2ccc(C(=O)N3C[C@@H]4CCC[C@H]3C4)cc2)CC1`?
KCNK3 block: inactive; KCNQ1 act: inactive; hERG rescue: -10.0; Kir21 inh: -1.37; KCNQ1 block: inactive; KCNK9 inh: inactive

Results for CC(=O)N(CCC(c1ccco1)C(C)C)Cc1ccc(OC(C)C)cc1 (stereo not drawn) ?
KCNK3 block: inactive; KCNQ1 act: inactive; hERG rescue: -16.3; Kir21 inh: -3.01; KCNQ1 block: inactive; KCNK9 inh: -16.1*; KCNK9 block conf: 37.0%*; Kir2-1 spec: inactive; KCNK9 uninduced: 43.0%*

Results for CCOC(=O)C(=CNc1cscc1S(=O)(=O)C(C)C)C(=O)OCC ?
KCNK3 block: inactive; KCNQ1 act: inactive; hERG rescue: -6.8; Kir21 inh: -1.43; KCNQ1 block: inactive; KCNK9 inh: inactive

Screening results as filed in PubChem BioAssay.
